From PubChem
TAAR1 antag: human TAAR1 antagonism; Q96RJ0; CHO RD-HGA16 TAAR1, Fluo-8 calcium fluorescence, antagonist; inhibition, % at 3 µM; actives 1.5% (n = 360,000); AID 624466;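 active means inhibition above a per-plate cutoff, the mean inhibition of test compounds on that plate plus 3 SD, cut at about 49% in these data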;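 further: 0% = DMSO plus EC80 beta-PEA response and 100% = DMSO alone without agonist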
Target sequence (Q96RJ0 whole entry, looked up): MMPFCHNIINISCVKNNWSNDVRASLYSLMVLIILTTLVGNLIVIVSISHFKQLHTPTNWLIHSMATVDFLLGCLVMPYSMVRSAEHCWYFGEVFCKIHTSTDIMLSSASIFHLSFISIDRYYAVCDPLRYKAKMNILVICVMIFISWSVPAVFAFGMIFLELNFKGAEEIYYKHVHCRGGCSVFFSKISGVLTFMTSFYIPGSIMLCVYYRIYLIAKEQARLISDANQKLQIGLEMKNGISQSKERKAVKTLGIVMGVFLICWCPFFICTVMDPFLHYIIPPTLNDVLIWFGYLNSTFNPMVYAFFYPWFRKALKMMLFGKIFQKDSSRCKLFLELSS
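Test system – hTAAR1-expressing CHO RD-HGA16 cells, Gα16-coupled · Reagent – β-PEA at EC80 concentration, post-compound challenge · Compound dosing – 3 µM, single point · Timing – 140 s kinetic read after compound, 140 s after agonist · Detection – Fluo-8 intracellular calcium dye fluorescence, real-time kinetic reads · Control set – DMSO and EC80 PEA controls · Repeats – n of 1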
GPR7 antag: antagonists of human GPR7 (neuropeptides B/W receptor 1); AID 1861; inhibition, % at 4.4 µM; P48145; actives 1.1% (n = 290,000); GPR7-expressing cells, fluorescence antagonist assay; in the data active means inhibition above about 16%, passing the limit was not always enough;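 further: cells stimulated with the agonist NPW; 0% = agonist with vehicle and 100% = vehicle without agonist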
TRPML3 ag: human mucolipin-3 channel agonism | HEK293 TRPML3-YFP, Fluo-8 calcium fluorescence; 100% = the carbachol control signal | activation, % at 3 µM | actives 0.29% (n = 220,000);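 active means activation above its plate's cutoff, the mean activation of the plate's test wells plus 3 SD, cut at about 12% in these data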;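 further: 0% = DMSO only wells and 100% = carbachol wells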
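Material: HEK293 cells stably carrying human TRPML3-YFP; compound dosing: single dose, 3 µM final nominal compound, 0.3% DMSO final; incubation: 1-h 37 °C dye load, 5-s basal, 120-s post-compound reads; technique: Fluo-8 intracellular calcium fluorescence, excitation 470-495 nm, emission 515-575 nm; read-out basis: percent activation from peak-to-basal fluorescence ratio, scaled between DMSO and carbachol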
LANA-H2B inh: blocks KSHV LANA binding to histone H2A/H2B; AID 2629; cell-free LANA-H2A/H2B peptide, fluorescence polarization; inhibition, % (test concentration not listed); actives 0.6% (n = 320,000); Q9QR71; in the data active means inhibition mostly above about 10%, no sharp cut-off; inactive means mostly below about 6.7%
TAAR1 ag: human TAAR1 agonism; Q96RJ0; CHO RD-HGA16 TAAR1, Fluo-8 calcium fluorescence; vehicle wells 0%, saturating PEA agonist 100%; activation, % at 3 µM; actives 0.99% (n = 360,000);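 active means activation above the mean activation of all test compounds in the run plus 3 SD, cut at about 38% in these data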
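test system = CHO RD-HGA16 cells carrying human TAAR1 plus Gα16 | schedule = 17-24 h seeding, 75 min 37 °C dye, 30 min RT | compound dosing = 3 µM single concentration | control set = DMSO and PEA EC100 | replicates = n 1 | signal = Fluo-8 fluorescence, 5 s baseline then 140 s kinetic read | measure = percent activation vs PEA EC100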
zfTRPN1 agonist: zebrafish TRPN1 (NompC) channel agonism | HEK293 zebrafish TRPN1-YFP, Fluo-8 calcium fluorescence; 100% = response to 87 µM carbachol | activation, % at 3 µM | actives 0.18% (n = 220,000) | AID 1424;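 active means activation above its plate's cutoff, the mean activation of test wells on that plate plus 3 SD, cut at about 19% in these data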;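 further: 0% = DMSO alone and 100% = 87 µM carbachol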
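Assay system: Zebrafish TRPN1-YFP in HEK293 cells | Incubation: Dye loading 1 h at 37 °C, then 30 min room temperature | Measured by: Kinetic Fluo-8 fluorescence, ex 470-495, em 515-575 nm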
TAAR1 ag confirm: confirmation of human TAAR1 agonists | CHO RD-HGA16 TAAR1, Fluo-8 calcium fluorescence; scaled: DMSO 0%, maximal phenethylamine 100% | actives 82% (n = 2,400) | shares compounds with TAAR1 ag | activation, % at 3 µM | AID 651783;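 active means activation above a cutoff set at the run's mean compound activation plus 3 SD, cut at about 39% in these data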
Ga16 nonsel ag: nonselective agonism, TAAR1 counter-screen; CHO-Ga16 parental, Fluo-8 calcium fluorescence; normalized to maximal ATP response, DMSO zero; shares compounds with TAAR1 ag; actives 50% (n = 2,400); activation, % at 3 µM;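 active means activation above the run cutoff, the mean activation over all tested wells plus 3 SD, cut at about 12% in these data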;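 further: 0% = DMSO wells and 100% = maximal ATP response on the peak over basal ratio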
TAAR1 desens: human TAAR1 agonist that also desensitizes the receptor | shares compounds with TAAR1 ag | CHO RD-HGA16 hTAAR1, Fluo-8 calcium, beta-PEA response inhibition | inhibition, % at 3 µM | actives 46% (n = 2,400) | AID 651951;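 active means inhibition above the run cutoff, the mean inhibition of all test compounds plus 3 SD, cut at about 49% in these data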;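 further: beta-PEA stimulus applied at its EC80; loss of beta-PEA calcium signal after compound pretreatment read as receptor desensitization; 0% = DMSO with beta-PEA at EC80 and 100% = DMSO alone without agonist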
Ga16 nonsel ant: nonselective Ga16 antagonism, counter-screen. shares compounds with TAAR1 ag. CHO-Ga16 ATP-induced calcium, Fluo-8 fluorescence. inhibition, % at 3 µM. actives 39% (n = 2,400). AID 651952;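 active means inhibition above the plate's mean compound inhibition plus 3 SD, computed per plate, cut at about 22% in these data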;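 further: 0% = EC80 ATP with DMSO and 100% = DMSO wells without ATP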
Active calls of the source: *. Rows were chosen to be rich in hits. Some 3.4% of all compounds tested hit in one or more screens of this group.

O=C1NC(=O)C2C3C=CC(C12)C1C(=O)NC(=O)C31 (centres undefined) was read as TAAR1 antag -25 and TAAR1 ag 1.
COC(=O)N1C[C@H](OC)[C@H]2C[C@@H]1c1ccccc1O2 was read as TAAR1 antag -8 and TAAR1 ag 2.
For O=C(COc1ccc(Cl)cc1Cl)Nc1ccc(CN2CCCCC2)cc1 the results were TAAR1 antag 7, GPR7 antag 9, TRPML3 ag 3, LANA-H2B inh 2, TAAR1 ag 51*, zfTRPN1 agonist 7, TAAR1 ag confirm 84*, Ga16 nonsel ag 40*, TAAR1 desens 41 and Ga16 nonsel ant 27*.
Screening CCOc1ccccc1/C=C/c1onc(C)c1S(=O)(=O)N1CCC(C(=O)N2CCCCCC2)CC1 returned TAAR1 antag -20, GPR7 antag -8, LANA-H2B inh -2 and TAAR1 ag -4.
Screening CC1CCCN(CCC(=O)c2ccc(Br)cc2)C1 (centres undefined) returned TAAR1 antag 22, GPR7 antag 8, TRPML3 ag 1, LANA-H2B inh 0, TAAR1 ag 75*, zfTRPN1 agonist 0, TAAR1 ag confirm 93*, Ga16 nonsel ag 3, TAAR1 desens 57* and Ga16 nonsel ant 7.
Cc1ccc(CCNC(=O)C2CCN(S(=O)(=O)c3cccc4cccnc34)CC2)cc1 was read as TAAR1 antag 29, GPR7 antag -8, LANA-H2B inh 3 and TAAR1 ag 8.
Screening O=C(NCC(c1ccco1)N1CCc2ccccc2C1)C(=O)Nc1ccccc1F (centres undefined) returned TAAR1 antag 16, LANA-H2B inh 3, TAAR1 ag 46*, TAAR1 ag confirm 48*, Ga16 nonsel ag 2, TAAR1 desens 16 and Ga16 nonsel ant 18.
`CC(C)C[C@H]1CN=C(Nc2ccccc2)N1CCC1CCCCC1` gave TAAR1 antag 8, GPR7 antag 31, LANA-H2B inh -4, TAAR1 ag 44*, TAAR1 ag confirm 55*, Ga16 nonsel ag 22*, TAAR1 desens 27 and Ga16 nonsel ant 19.
`CCCC[C@H](CN(N=O)[C@@H](Cc1ccccc1)CN(C)N=O)N(CCc1ccccc1)N=O` gave TAAR1 antag 24, GPR7 antag 11, TRPML3 ag 2, LANA-H2B inh 0, TAAR1 ag 57*, zfTRPN1 agonist 4, TAAR1 ag confirm 64*, Ga16 nonsel ag 0, TAAR1 desens 23 and Ga16 nonsel ant 14.
Screening COc1cccc(Cn2cccc(NC(=O)NC3CCCCC3)c2=O)c1 returned TAAR1 antag -8, GPR7 antag -4, TRPML3 ag -1, LANA-H2B inh -3, TAAR1 ag 51*, zfTRPN1 agonist 2, TAAR1 ag confirm 25, Ga16 nonsel ag 17*, TAAR1 desens -3 and Ga16 nonsel ant 0.
For CCCOC(=O)c1ccc2c(c1)C(=O)N(c1ccccc1)C2=O the results were TAAR1 antag 53*, GPR7 antag 2, TRPML3 ag 0, LANA-H2B inh -2, TAAR1 ag 68*, zfTRPN1 agonist 0, TAAR1 ag confirm 15, Ga16 nonsel ag 6, TAAR1 desens 24 and Ga16 nonsel ant 19.
